Tests used:
DIO mice [1] = assay: Terminal liver weight, histopathology, F4/80 and liver triglycerides in DIO mice; assay type: in vivo, mouse
Outline: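 Terminal day-30 livers from obese HFD mice treated daily SC (saline, 10 or 32 mg/kg/day; dosed 1 h pre-sacrifice, 4 h fast). Whole liver weighed. Left-lobe sections flash-frozen for triglyceride assay or formalin-fixed, paraffin-embedded for H&E and F4/80 IHC. Outputs: steatosis, inflammation, ballooning and NAS scores; hepatocyte count; cross-sectional area; F4/80-stained area by image analysis.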

[2] = Acute intravenous dosing plasma PK in mice; assay type: in vivo, mouse; details: IV 5 mg/kg
Outline: (§1)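 Male C57BL/6 mice (~8 weeks) fasted ~12 h before dosing; food returned 4 h post-dose. Single dose at 5 mg/kg IV (n=3) or 30 mg/kg PO (n=3). Saphenous cross-sampling at 0.0833 h (IV only), 0.25, 0.5, 1, 2, 4, 8, 12 h (PO only) and 24 h. K2EDTA plasma stored at −70°C, then LC-MS/MS. Mean ± SD.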

mouse NNMT = target: T1, mouse NNMT (Mus musculus, UniProt O55239); assay: In vitro biochemical assay against mouse NNMT enzyme
T1 sequence (O55239 1-264): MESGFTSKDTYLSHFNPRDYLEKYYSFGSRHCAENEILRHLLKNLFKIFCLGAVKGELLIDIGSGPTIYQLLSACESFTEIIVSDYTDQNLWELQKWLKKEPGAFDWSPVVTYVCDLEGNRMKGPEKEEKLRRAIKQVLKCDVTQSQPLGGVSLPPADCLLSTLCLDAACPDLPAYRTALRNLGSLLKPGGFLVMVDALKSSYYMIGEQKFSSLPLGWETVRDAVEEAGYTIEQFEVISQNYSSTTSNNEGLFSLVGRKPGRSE

[3] = system: Cerep panel of major receptors, enzymes, and uptake transporter proteins; assay: Cerep off-target panel; details: 10 μM
DIO mice [4] = assay: Efficacy of 5A1MQ in DIO mice: body weight, whole-body composition, food intake; assay type: in vivo, mouse; details: for absolute fat mass gain: by study termination, control 4.7 g
Outline: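 Male C57BL/6 mice (~18 weeks) kept on HFD for ≥12 weeks, singly housed, stabilised at ~40–50 g. After handling and 3 days of sham saline SC injections, randomised by baseline body composition (n=8/group). Saline, 10 or 32 mg/kg/day SC once daily at 4–5 PM for 30 days. Weight and food intake measured twice weekly; EchoMRI on days −1, 8, 15, 23, 29. Two-way repeated-measures ANOVA with FDR correction; ANCOVA with body weight covariate; mean ± SEM.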

[5] = Acute oral dosing plasma PK in mice; assay type: in vivo, mouse
Outline: as §1

DIO mice [6] = assay: Terminal serum chemistry and complete blood count in DIO mice; assay type: in vivo, mouse
Outline: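 Day-30 cardiac-puncture blood (~700 μL) from obese HFD mice given saline, 10 or 32 mg/kg/day SC daily. Mice were dosed 1 h before CO2 euthanasia after a 4 h fast. 300 μL used for complete blood count; 150 μL for serum chemistry (TG, ALT, AST, ketones, CK, LDH, lipids). Some endpoints analysed by Kruskal-Wallis test.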

[7] = target: T2, monoamine oxidase-A (MAO-A) (Homo sapiens, UniProt P21397); assay: Cerep panel: MAO-A inhibition; assay type: biochemical; details: 10 μM
T2 sequence (P21397 1-527): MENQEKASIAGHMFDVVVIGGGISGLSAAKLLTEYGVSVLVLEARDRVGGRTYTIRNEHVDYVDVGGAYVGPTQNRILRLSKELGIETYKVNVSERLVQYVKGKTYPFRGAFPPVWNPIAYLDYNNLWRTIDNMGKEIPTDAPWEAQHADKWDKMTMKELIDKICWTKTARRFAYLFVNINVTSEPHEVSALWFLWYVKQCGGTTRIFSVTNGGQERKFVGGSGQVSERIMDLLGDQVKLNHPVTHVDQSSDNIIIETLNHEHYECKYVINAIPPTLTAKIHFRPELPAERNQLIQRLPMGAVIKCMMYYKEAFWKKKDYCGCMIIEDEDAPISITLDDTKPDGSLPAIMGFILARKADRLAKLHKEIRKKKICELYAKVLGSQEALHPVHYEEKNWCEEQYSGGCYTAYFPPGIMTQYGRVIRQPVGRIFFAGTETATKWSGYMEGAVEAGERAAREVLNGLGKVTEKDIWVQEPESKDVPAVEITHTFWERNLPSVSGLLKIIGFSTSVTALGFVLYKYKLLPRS

[8] = Solubility in aqueous and simulated gastric fluids; assay type: physicochemical
[9] = Acute and repeat SC dosing plasma PK in mice; assay type: in vivo, mouse; details: for Cmax: plasma
Outline: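 Male C57BL/6 mice (18–20 weeks), non-fasted, on certified chow, group-housed. Acute arm (n=6): single 25 mg/kg SC. Repeat arm (n=12): 25 mg/kg SC once daily for 5 days. Plasma stored at −70°C and assayed by LC-MS/MS. Mean ± SD.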

[10] = Metabolic stability in cryopreserved mouse hepatocytes; assay type: in vitro ADME
[11] = Terminal liver 5A1MQ concentration in DIO mice; assay type: in vivo, mouse; details: high-dose 32 mg/kg/day SC, ~1–2 h post-dosing on Day 30
Outline: (§2)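 On day 30, obese HFD mice were dosed (saline, 10 or 32 mg/kg/day SC) 1 h before euthanasia, fasted 4 h, and killed by CO2. Left liver lobe cut into ~30 mg sections, flash-frozen, and assayed by LC-MS/MS for test compound and 1-MNA. Quantitation limit 1 ng/mL.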

[12] = Mouse plasma protein binding; assay type: in vitro ADME
DIO mice [13] = assay: Non-fasted; assay type: in vivo, mouse
Outline: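 HFD-fed obese male C57BL/6 mice (n=8/group) received saline, 10 or 32 mg/kg/day SC once daily. Tail blood was taken noon–1 PM without fasting on days −7, 0, 7, 14, 21 and 28. Glucose read by test strip; plasma insulin by ELISA. Change expressed from Day 0 baseline.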

1-MNA = assay: Terminal liver 1-MNA level in DIO mice; assay type: in vivo, mouse; details: high-dose 32 mg/kg/day SC, ~1–2 h post-dosing on Day 30
Outline: as §2

[14] = Tissue distribution of 5A1MQ after repeat SC dosing in mice; assay type: in vivo, mouse
Outline: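 Male C57BL/6 mice (18–20 weeks) given 25 mg/kg SC once daily for 5 days. On day 5, subsets (n=3/timepoint) bled by cardiac puncture at 1, 4 and 8 h post-dose. Epididymal white fat, liver and quadriceps collected terminally and stored at −70°C. Plasma and tissue levels measured by LC-MS/MS; tissue-to-plasma ratios derived.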

DIO mice [15] = assay: Oral glucose tolerance test; assay type: in vivo, mouse; details: Day 21, high-dose 32 mg/kg/day SC vs control and low-dose
Outline: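 Performed on day 21 in obese HFD mice dosed daily SC (saline, 10 or 32 mg/kg/day). After fed-state bleed, mice fasted 4 h, receiving their treatment at 3 h of fasting. One hour post-dose, 2 g/kg oral glucose bolus. Blood glucose at 0, 15, 30, 60 and 120 min; plasma insulin at 0 and 15 min.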

[16] = statistically significant only at the low dose (p<0.05 vs control)
[17] = SC 25 mg/kg once-daily for 5 days
[18] = SC 25 mg/kg single (acute) dose
[19] = SC 25 mg/kg once-daily x5, 1 h post-dose
[20] = SC 25 mg/kg once-daily x5, 8 h post-dose

plasma clearance [2]: 101 mL/min/kg | terminal half-life [2]: 6.3 h | steady-state volume of distribution ([2]; estimated): 39 L/kg | AUC0-∞ ([2]; plasma): 825 ng·h/mL | Cmax ([2]; plasma): 2,009 ng/mL | mouse NNMT IC50 (mouse NNMT): 0.078 µg/mL | activity against Cerep panel targets (all except MAO-A) [3]: no significant activity | Tmax ([5]; PO 30 mg/kg): 4 h | estimated terminal half-life ([5]; PO 30 mg/kg): 14.8 h | oral bioavailability ([5]; PO 30 mg/kg vs IV 5 mg/kg): 3.5% | AUC0-∞ ([5]; PO 30 mg/kg, plasma): 224 ng·h/mL | Cmax ([5]; PO 30 mg/kg, plasma): 14.5 ng/mL | inhibition of monoamine oxidase-A (MAO-A) [7]: 67.4% | solubility ([8]; phosphate buffered saline): > 100 mg/mL | solubility ([8]; simulated gastric fluids): > 10 mg/mL | Plasma AUC0-∞ [9, 17]: 4,687 ng*h/mL | Tmax [9, 17]: ~ 15 minutes | estimated terminal half-life (T1/2) [9, 17]: 12.8 h | Cmax [9, 17]: 5,130 ng/mL | Plasma AUC0-∞ [9, 18]: 7,031 ng*h/mL | estimated terminal half-life (T1/2) [9, 18]: 13.3 h | Tmax ([9]; SC 25 mg/kg single dose): ~ 15 minutes | Cmax ([9]; SC 25 mg/kg single dose): 7,010 ng/mL | clearance [10]: 57.9 mL/min/kg | half-life (T1/2) [10]: < 7 min | liver concentration of 5A1MQ [11]: 28.5 ng/g | mouse plasma protein binding (Fb) [12]: 7% | EWAT-to-plasma ratio [14, 19]: 1.4 | liver-to-plasma ratio [14, 19]: 0.09 | mean total exposure level in liver [14, 19]: 83 ng/ng | muscle-to-plasma ratio [14, 19]: 2.2 | EWAT-to-plasma ratio [14, 20]: 31.1 | liver-to-plasma ratio [14, 20]: 1.4 | muscle-to-plasma ratio [14, 20]: 17.0
Compound: C[n+]1cccc2c(N)cccc21 [5A1MQ, 5-amino-1-methylquinolium]
hepatocyte cell count (DIO mice [1]; 10 and 32 mg/kg/day SC, p<0.0001): significant main effects of treatment | NAFLD activity score (NAS) (DIO mice [1]; 10 and 32 mg/kg/day SC, p<0.0001 high dose vs control): dose-dependent improvement | whole-liver cross-sectional area (DIO mice [1]; 10 and 32 mg/kg/day SC, p=0.0015): significant main effects of treatment | liver TG levels (DIO mice [1]; 10 and 32 mg/kg/day SC, p=0.0169): significantly reduced | liver F4/80 signal (macrophage marker) (DIO mice [1]; high-dose 32 mg/kg/day SC vs control, p<0.05): significantly lowered | terminal liver weight (DIO mice [1]; high-dose 32 mg/kg/day SC, control average 2.1 g): 1.4 g | reduction in microvesicular steatosis compared to controls (DIO mice [1]; high-dose 32 mg/kg/day SC, p<0.01): 73% | liver lobular inflammation (DIO mice [1]; p<0.01 high dose vs control): significantly reduced | hepatocellular ballooning (DIO mice [1]; p<0.05 high dose vs control): significantly reduced | longitudinal lean mass (DIO mice [4]; 10 and 32 mg/kg/day SC): no significant main treatment effect | food intake (DIO mice [4]; 10 and 32 mg/kg/day SC, treatment effect): no main effect | absolute fat mass gain (DIO mice [4]; high-dose 32 mg/kg/day SC): 1.3 g | absolute fat mass gain (DIO mice [4]; low-dose 10 mg/kg/day SC): 4.7 g | decrease in monocytes vs control (DIO mice [6]; high-dose 32 mg/kg/day SC, p<0.001): 50% | decrease in lymphocytes vs control (DIO mice [6]; high-dose 32 mg/kg/day SC, p<0.05): 31% | serum ketone body levels (DIO mice [6]; p<0.0001 high dose vs control): dose-dependently decreased | serum ALT (DIO mice [6]; p<0.001 high-dose vs control): dose-related decreases | serum TG levels (DIO mice [6]; p<0.01 high-dose vs control): significantly lower | serum AST (DIO mice [6]; p<0.01 low-dose vs control): dose-related decreases | total white blood cell count (DIO mice [6]; p<0.05 high-dose vs control): significantly reduced | serum CK (DIO mice [6]; [16]): significantly lowered | serum LDH (DIO mice [6]; [16]): significantly lowered | weekly fed-state blood glucose (DIO mice [13]; 10 and 32 mg/kg/day SC): did not alter | fed-state plasma insulin decrease from baseline (Day 0) to Day 28 (DIO mice [13]; high-dose 32 mg/kg/day SC, control increased by 112%): 9% | fed-state plasma insulin increase from baseline (Day 0) to Day 28 (DIO mice [13]; low-dose 10 mg/kg/day SC, control increased by 112%): 46% | mean reduction in 1-MNA level in the liver relative to controls (1-MNA): 39% | OGTT circulating glucose levels at 15- and 30-min post-bolus glucose (DIO mice [15]): significantly decreased | OGTT plasma insulin at 15 min post-glucose loading (DIO mice [15]; p<0.0001): suppressed

Source: paper PMC11622326 (Diabetes, obesity & metabolism, 2024)
